This note sets out measurements from ChEMBL document CHEMBL1149162 (J Med Chem, 2004).

For assay [1], the target named is T1, D(4) dopamine receptor (Homo sapiens) (UniProt P21917).
T1 sequence (whole entry): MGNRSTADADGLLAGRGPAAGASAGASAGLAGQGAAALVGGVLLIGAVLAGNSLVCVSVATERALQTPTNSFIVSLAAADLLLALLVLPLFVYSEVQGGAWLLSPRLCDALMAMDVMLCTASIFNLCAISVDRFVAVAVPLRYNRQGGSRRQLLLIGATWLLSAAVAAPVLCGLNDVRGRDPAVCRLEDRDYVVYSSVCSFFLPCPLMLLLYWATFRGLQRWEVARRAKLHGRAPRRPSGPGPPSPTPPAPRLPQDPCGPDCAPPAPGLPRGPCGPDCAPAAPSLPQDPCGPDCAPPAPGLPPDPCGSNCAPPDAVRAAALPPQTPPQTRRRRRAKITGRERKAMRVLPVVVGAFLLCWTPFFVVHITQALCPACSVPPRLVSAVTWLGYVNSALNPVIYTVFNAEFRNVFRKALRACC
Put plainly: D4 efficacy against human Dopamine receptor D4 expressed in HEK293 cells. The assay is classed as functional, cell-based.

Assay [2] deals with T2, D(4) dopamine receptor (Homo sapiens, UniProt P21917).
T2 sequence (P21917 whole entry): T1 sequence (whole entry)
Kind of assay: Binding affinity against human Dopamine receptor D4 by [3H]-spiperone displacement.

In another assay the target is D(2) dopamine receptor (Homo sapiens, UniProt P14416). Kind of assay: Binding affinity against human Dopamine receptor D2 using [3H]spiperone as radioligand.
D(2) dopamine receptor, sequence (P14416 whole entry): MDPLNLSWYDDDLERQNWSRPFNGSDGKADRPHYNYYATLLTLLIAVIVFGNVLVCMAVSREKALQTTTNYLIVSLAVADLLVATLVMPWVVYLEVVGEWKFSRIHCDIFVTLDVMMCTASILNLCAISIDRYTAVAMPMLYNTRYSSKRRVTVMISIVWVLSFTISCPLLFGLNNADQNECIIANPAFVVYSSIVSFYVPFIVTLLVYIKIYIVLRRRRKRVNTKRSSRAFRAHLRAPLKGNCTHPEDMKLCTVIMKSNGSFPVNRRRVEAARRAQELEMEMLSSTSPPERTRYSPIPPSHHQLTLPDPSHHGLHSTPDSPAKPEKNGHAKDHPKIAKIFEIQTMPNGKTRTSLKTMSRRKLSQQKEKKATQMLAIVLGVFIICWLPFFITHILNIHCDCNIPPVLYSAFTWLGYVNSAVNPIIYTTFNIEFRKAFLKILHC
Assay [3] addresses T2, D(4) dopamine receptor. Kind of assay: Effective concentration against human Dopamine receptor D4.
Assay [4] concerns the target T2, D(4) dopamine receptor. Put plainly: D4 efficacy was measured using recombinant human Dopamine receptor D4 expressed in HEK293 cells. Type of assay: cell-based. The method in brief:
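Human D4.4 co-expressed with Gαq05 in HEK293 cells, seeded at 20 000 cells/well and cultured 2 days. Loaded 1 h at room temperature with 4 μM Fluo-4 and 0.04% Pluronic F-127 in DPBS, then washed. Compound added on FLIPR and calcium fluorescence read for 3 min. EC50 is the concentration giving 50% signal; efficacy is % activation relative to 10 μM dopamine; n ≥ 3.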

The target in assay [5] is T1, D(4) dopamine receptor (Homo sapiens). Put plainly: D4 efficacy was measured using recombinant human D4 receptor expressed in HEK293 cells. Type of assay: functional, cell-based. In short, it runs like this: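 Human D4.4 coexpressed with Gαq05 in HEK293 cells, plated 20 000 cells/well and cultured 2 days. Cells loaded 1 h at room temperature with 4 μM Fluo-4 plus 0.04% Pluronic F-127 in DPBS, washed four times. Compound added on FLIPR and calcium fluorescence recorded for 3 min. Data normalized to 10 μM dopamine response. EC50 is concentration giving 50% signal. n ≥ 3, ±SEM.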

Where only a bound is given, the exact number is not on record here.

As to `c1ccc2[nH]c(CN3CCN(c4ccncc4)CC3)nc2c1`, the Efficacy in assay [1] stood at 4.8%. The Ki at D(4) dopamine receptor [2] was above 10000 nM.

The compound `COc1cccc(N2CCN(Cc3nc4ccccc4[nH]3)CC2)c1` came in with an Efficacy in assay [1] of 5%. For the same compound, on D(4) dopamine receptor [2], affinity was put at a Ki of 26.5 nM.

On to `Clc1ccc(N2CCN(Cc3nc4ccccc4[nH]3)CC2)cc1`, for which the Ki was above 10000 nM at D(2) dopamine receptor and 14.8 nM at D(4) dopamine receptor [2]. The compound further came in with an Efficacy in assay [1] of 4.7%.

Consider `Fc1ccc(N2CCN(Cc3nc4ccccc4[nH]3)CC2)cc1`, for which the Efficacy in assay [1] was 9.9%. Besides, the Ki on D(4) dopamine receptor [2] amounted to 79.6 nM.

In assay [1], `c1cncc(N2CCN(Cc3nc4ccccc4[nH]3)CC2)c1` displayed an Efficacy of 24.9%. This compound also gave an inhibition constant Ki at D(4) dopamine receptor [2] of 376 nM.

`Clc1ccccc1N1CCN(Cc2nc3ccc[nH]c-3n2)CC1`: the EC50 on D(4) dopamine receptor [3] came to 10000 nM. Also, the Ki on D(2) dopamine receptor was above 10000 nM; on D(4) dopamine receptor [2], 719 nM.

On to `c1ccc(N2CCN(Cc3nc4ccccc4[nH]3)CC2)nc1` [ABT-724], for which affinity at D(4) dopamine receptor [2] was put at a Ki of 167 nM. Moreover, the EC50 on D(4) dopamine receptor [4] worked out at 12.4 nM.

As to `Clc1ccccc1N1CCN(Cc2nc3ccccc3[nH]2)CC1`, the EC50 on D(4) dopamine receptor [3] came out at 1 nM. For the same compound, affinity at D(4) dopamine receptor [2] was put at a Ki of 8.5 nM.

For the compound `Clc1cccc(N2CCN(Cc3nc4ccccc4[nH]3)CC2)c1`, the Ki on D(2) dopamine receptor is above 10000 nM; at D(4) dopamine receptor [2], 9.6 nM. The Efficacy in assay [5] worked out at 3.8%.

At D(4) dopamine receptor [3], `Clc1ccc(N2CCN(Cc3cc4ccccn4n3)CC2)cc1` displayed an EC50 of 154 nM. In addition, the Ki amounted to 1310 nM at D(2) dopamine receptor and 2.7 nM at D(4) dopamine receptor [2].

On to `COc1ccc(N2CCN(Cc3nc4ccccc4[nH]3)CC2)cc1`, for which, in assay [1], the Efficacy turned out to be 4.8%. On D(4) dopamine receptor [2], this compound registered a Ki of 20.4 nM.

For the compound `c1ccc(N2CCN(Cc3nc4ccccc4[nH]3)CC2)cc1`, the midpoint of the response on D(4) dopamine receptor [3], the EC50, lay at 10.1 nM. In addition, the Efficacy in assay [1] amounted to 37.5%. On D(4) dopamine receptor [2], the affinity, expressed as Ki, was 52 nM.

`COc1ccccc1N1CCN(Cc2nc3ccccc3[nH]2)CC1` displayed an EC50 on D(4) dopamine receptor [3] of 5.6 nM. The same compound yielded an inhibition constant (Ki) on D(4) dopamine receptor [2] of 4.3 nM.

One may read the Ki as the dissociation constant of the complex between target and ligand, obtained from inhibition or displacement. Higher therefore signals a looser hold on the target. The EC50 is the midpoint of the concentration-response curve.
